Rows were chosen to be rich in hits. Some 9.6% of all compounds tested hit in one or more screens of this group.
Ba/F3 V617F tox: loss of viability in JAK2V617F-driven Ba/F3 cells | Ba/F3 EpoR-JAK2V617F viability, ATP luminescence | inhibition, % at 5.6 µM | 220,000 tested, 1.1% active | AID 1446;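 active = inhibition above the campaign mean plus 3 SD over all tested compounds, cut at about 24% in these data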;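 note: cytokine-independent growth of Ba/F3 cells driven by EpoR plus mutant JAK2; 0% = DMSO-treated cells and 100% = JAK inhibitor I control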
BaF3 tox: reduces parental Ba/F3 cell viability, JAK2V617F counter-screen | CellTiter-Glo ATP luminescence | AID 1486 | 220,000 tested, 1.1% active | inhibition, % at 5.6 µM;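 active = inhibition above a per-campaign cutoff, the mean inhibition of all tested compounds plus 3 SD, cut at about 27% in these data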;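 note: 0% = DMSO wells and 100% = JAK Inhibitor I control wells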
APP 5UTR inh: APP translation inhibition; SH-SY5Y APP 5'UTR-luciferase reporter, luminescence; inhibition, % at 2 µM; 190,000 tested, 0.82% active; AID 1285;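 active = inhibition above a set limit, derived from the sample mean plus 3 SD, cut at about 45% in these data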
MT stabilize HCS: microtubule stabilization, imaging screen; HeLa tubulin immunostaining HCS, 24 h; share of cells brighter than vehicle mean+2SD; % tubulin-high responders, % at 10 µM; 200,000 tested, 0.83% active; AID 2205;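 active = plate Z-score above 3 for both tubulin-high and condensed-nucleus cell shares, with cell loss under 80%, at 10 µM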;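 note: anti alpha tubulin signal scored within the nucleus-defined area of each cell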
bCat nuc transl: alters nuclear translocation of beta-catenin in HeLa cells. AID 1665. immunofluorescence imaging. 190,000 tested, 0.3% active. nuclear translocation activity, % at 5 µM;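 active = nuclear translocation activity above 50% at 5 µM, with a well cell count of 50 or more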;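 note: per-cell ratio of nuclear to cytoplasmic median beta-catenin stain intensity; plate controls were DMSO negative control for no effect and GSK-3 inhibitor IX positive control for full effect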
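Signal – beta-catenin immunofluorescence imaging with DAPI · Test system – human HeLa cell line · Dosing – 5 µM primary single dose, 0.1% DMSO, 0.02–20 µM confirmation series · Measure – % activation, nuclear-to-cytoplasmic median beta-catenin signal ratio per cell · Incubation – 24 h compound exposure at 37°C, 5% CO2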
Lmaj promast: Leishmania major promastigote growth inhibition; AID 1063; Leishmania major promastigotes, resazurin fluorescence viability; 200,000 tested, 9% active; inhibition, % at 10 µM; in the data active = inhibition above about 50%;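 note: promastigotes grown with compound for 44 hours at 28 °C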
* hit, by the source's call; . = no result shown.

SMILES	Ba/F3 V617F tox	BaF3 tox	APP 5UTR inh	MT stabilize HCS	bCat nuc transl	Lmaj promast
CC1(C(=O)N/N=C/c2ccc([N+](=O)[O-])o2)CC1(Br)Br (centres undefined)	-1.5	7.4	1.8	2.7	-4.7	97.6*
O=C(c1ccc(-c2ccccc2)cc1)C1CCCN(Cc2ccncc2)C1 (centres undefined)	2.5	7.9	1.2	3.0	-0.3	93.4*
Oc1cccc2ccc(/C=C/c3cccs3)nc12	1.4	3.0	-148.1	5.2	.	94.5*
Cc1cccc2c1NC(=O)C2(c1ccc(O)cc1)c1ccc(O)cc1	-3.0	2.2	-12.6	2.5	1.9	-5.9
CNC(=O)c1cc2cc(OC)ccc2n1CCN(C)C	3.1	4.7	-4.0	3.9	.	-0.9
COc1cccc(-n2c(N)c(C(=O)Nc3c(C)n(C)n(-c4ccccc4)c3=O)c3nc4ccccc4nc32)c1	-3.6	6.6	.	.	9.2	.
COC(=O)N(NC(=O)C(O)(c1ccccc1)c1ccccc1)c1ccccc1	6.0	11.5	5.7	5.1	3.0	-1.4
CN(C)CCCN1c2ccccc2Sc2ccc(Cl)cc21	-0.2	5.9	-5.0	4.4	2.8	82.8*
COc1cc(CNCc2cccs2)ccc1OCC(N)=O	-3.2	0.8	15.7	2.0	.	-2.9
Cn1c(=O)[nH]c(=O)c2c1nc(CN1CCN(c3cccc(Cl)c3)CC1)n2Cc1ccccc1Cl	-5.6	-0.8	11.8	13.8*	-1.2	11.4
CCOc1cc(CNC2CCCC2)cc(Cl)c1OCc1ccccc1	3.4	5.1	1.8	2.5	0.9	96.9*
Cc1ccc(C(=O)Nc2ccc(C(=O)N3CCCCC3)cc2)cc1	-1.3	1.8	-7.6	5.2	0.5	-0.3
O=C(NCCO)c1cc([N+](=O)[O-])cc2c1C=Cc1ccccc1O2	0.6	8.3	19.2	3.0	-2.9	95.2*
O=C(c1ccc(CN2CCc3ccccc3C2)cc1)N1CCN(c2ccccc2)CC1	-1.1	3.4	-10.4	2.3	-1.5	6.6
Cc1cc(C)nc(Sc2nc(C)nc3c2oc2ccccc23)n1	0.0	5.9	5.6	3.0	8.6	71.8*
O=c1oc2ccccc2c(Nc2ccc3ccccc3c2)c1[N+](=O)[O-]	-0.2	1.3	-1.9	46.0*	13.9	38.2
Cc1c(Nc2cc(Cl)c3nonc3c2[N+](=O)[O-])c(=O)n(-c2ccccc2)n1C	95.0*	103.4*	95.3*	3.4	.	79.0*
O=C(N/N=C/c1ccsc1)c1cc(-c2ccncc2)nc2ccccc12	1.7	1.1	59.8*	13.3*	11.3	4.6
S=C1NNC2(CC3CC2C2CCCC32)NN1 (centres undefined)	6.1	6.1	-10.3	6.6	0.1	-1.1
Cc1ccc(C(C(=O)Nc2ccc3c(c2)OCO3)N(C)C(=O)/C=C\c2ccc3c(c2)OCO3)cc1 (centres undefined)	1.3	4.7	2.0	3.2	0.5	87.0*
COc1cc(CNCCNC(=O)c2nonc2N)ccc1OCc1ccc(Cl)cc1	-0.6	4.2	3.0	2.3	1.8	97.6*
O=S(=O)(NC1c2cccc3cccc(c23)C1N1CCNCC1)c1ccc(Cl)cc1 (centres undefined)	5.7	10.9	-13.1	2.1	1.4	99.7*
CC(=O)c1ccc(-n2nncc2-c2ccc([N+](=O)[O-])cc2)cc1	-4.9	2.1	-11.3	6.1	4.3	2.4
O=S(=O)([N-]c1nc2ccccc2nc1-[n+]1ccc(CCCc2ccccc2)cc1)c1cccs1	1.7	2.4	.	.	4.8	.
O=S(=O)(Nc1ccc2c(c1)OCO2)c1ccc(Br)s1	-2.2	3.3	-1.5	3.0	-1.8	36.4
SMILES	Ba/F3 V617F tox	BaF3 tox	APP 5UTR inh	MT stabilize HCS	bCat nuc transl	Lmaj promast
COC(=O)c1cc(=O)n(Cc2ccccc2)c(=NCc2ccccc2)s1	2.1	2.8	-14.0	1.3	-0.1	-7.0
COc1ccc(Cl)cc1Nc1ncnc2sc(C)c(S(=O)(=O)N3CCC(C)CC3)c12	-2.3	5.6	-11.3	2.3	0.3	25.8
N#C/C(=C\c1ccc(F)c(F)c1)C(=O)NC1CCCCC1	-3.1	-0.7	13.1	6.8	1.3	29.6
COc1ccccc1N(C)S(=O)(=O)c1ccc(C(=O)OCC(=O)N(C)c2ccccc2)cc1	2.1	3.0	0.8	3.7	-3.4	96.5*
Cc1cc2c3c(c1)C1(C(=O)N3C(C)(C)CC2C)C(C#N)=C(N)OC2=C1C(=O)CC(C)(C)C2 (centres undefined)	-1.6	1.7	1.6	2.5	-0.3	2.9
Cc1cc2nc3ccc(=[N+](C)C)cc-3sc2cc1N	68.3*	84.8*	.	.	1.1	.
O=C(/C=C\c1ccc2c(c1)OCO2)Nc1c2c(nn1-c1ccc(Cl)cc1)CSC2	-1.1	7.5	16.5	3.8	0.0	95.3*
COc1ccc(-c2csc(Cc3nnc4n3CCCCC4)n2)cc1OC	-0.9	5.0	-2.4	0.9	-3.6	59.6*
COc1cccc(NC(=S)NCCC(c2ccccc2)c2ccccc2)c1	1.5	5.9	-3.1	2.6	-0.9	100.4*
CCOc1cc(C(N)=O)cc(Cl)c1OCc1ccccc1	-0.7	6.1	8.7	3.8	-0.2	1.7
COc1ccc(N(CC(=O)Nc2cc(Cl)ccc2OC)S(=O)(=O)c2c(C)noc2C)cc1	8.0	54.3*	53.8*	15.7*	-0.4	31.7
C[n+]1ccc(/C=C/c2ccc(Br)cc2)cc1	79.1*	83.4*	-8.2	7.3	.	86.0*
COc1ccc(OC)c(/C=C/c2c([N+](=O)[O-])c(=O)n(C)c(=O)n2C)c1	-4.5	0.2	-27.9	4.4	0.8	47.2
O=S(=O)(/C=C/c1ccccc1)NC1CCCCCCC1	-1.0	0.2	19.0	1.7	-4.9	-9.2
Cc1[nH]c2ccccc2c1/C=N/NC(=O)C1CC1(c1ccccc1)c1ccccc1 (centres undefined)	0.9	6.5	-16.0	2.0	-4.2	98.7*
Nc1nc(N2CCOCC2)cc(=O)[nH]1	-0.1	-0.5	-0.5	2.3	0.2	-4.9
COc1ccccc1NC(=O)/C(C#N)=C/c1c(C)nn(-c2ccc(F)cc2)c1Cl	-3.4	1.1	-7.2	2.5	-0.3	0.9
CCc1nnc(NC(=O)Cc2sc(C)nc2-c2ccc(C)cc2)s1	-0.9	-1.0	-8.0	3.4	7.6	-2.0
CCCC(C)NC(=O)c1sc2nc3n(c(=O)c2c1C)CCC3 (centres undefined)	2.7	-1.8	-5.5	1.7	1.8	5.0
CNc1nc(SCc2ccccc2Cl)nc2c1CCCC2	-2.1	7.2	.	1.2	1.1	87.7*
C=CCn1c(-c2ccc(OC)cc2)nc2ccccc21	42.2*	37.7*	-11.1	2.7	1.1	96.3*
CCOC(=O)CCCC(=O)N1CCOCCOCCOCC1	-1.6	3.2	.	.	0.6	.
O=C(Nc1ccccc1)Nc1ccc(S(=O)(=O)N2CCCCC2)cc1	-0.7	3.0	-9.3	2.4	-0.8	82.5*

Assay outcomes: PubChem, several laboratories
